One compound from ChEMBL document CHEMBL3997850 (ACS Med Chem Lett, 2017) can be followed below.

For data set [1], the target named is Voltage-gated inwardly rectifying potassium channel KCNH2 (Homo sapiens, UniProt Q12809). Put plainly: Inhibition of human ERG by patch clamp method. On the technique in general: In patch-clamp work, channel activity is measured electrically.
The test system of data set [2] is Liver. Put plainly: Intrinsic clearance in rat hepatic S9 fraction at 5 uM in presence of UDPGA measured over 30 mins by LC/MS analysis. To be noted: s9, 0.5 h. In kind it is ADME.
The test system of data set [3] is Liver. Put plainly: Intrinsic clearance in rat hepatic S9 fraction at 5 uM in presence of UDPGA/NADPH measured over 30 mins by LC/MS analysis. In kind it is ADME, tissue-based. Particulars: s9, 0.5 h; call rule not given here. The essentials: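 Rat hepatic S9 (2 mg/mL protein) with compound 5 µM, 50 mM Tris-HCl pH 7.5, 8 mM MgCl2, 2 mM NADPH, 2 mM UDPGA, 12.7 µM alamethicin, 37 °C. Reaction started with S9. Aliquots taken over 0–30 min, quenched with acetonitrile, analyzed by LC/MS.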

Data set [4] has as its system Cynomolgus monkey. Nature of the data set: AUC in cynomolgus monkey at 4 mg/kg, iv or 10 mg/kg, po by LC/MS/MS analysis. In kind it is ADME, organism-based, Macaca fascicularis. Particulars: in vivo. A digest of the protocol: (§1)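 Male cynomolgus monkeys given 4 mg/kg IV (5% DMAC, 40% propylene glycol in saline) or 10 mg/kg orally (0.5% methylcellulose). EDTA plasma collected pre-dose through 24 h. Acetonitrile protein precipitation, then LC/MS/MS quantification, linear 2–10000 nM. PK parameters by standard non-compartmental methods.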

Data set [5] in a line: Half life in rat at 5 mg/kg, po by LC/MS/MS analysis. To be noted: in vivo. The format is ADME, organism-based. A digest of the protocol: (§2)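 Male rats, 5 mg/kg IV in 10% DMAC/saline or 5 mg/kg oral in 0.5% aqueous methylcellulose. Plasma (EDTA) sampled pre-dose to 24 h. Quantified by acetonitrile precipitation and LC/MS/MS (2–10000 nM range, 0.1 mL). Non-compartmental analysis of concentration–time data.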

Data set [6] concerns the target T1, Cytochrome P450 1A2 (Homo sapiens, UniProt P05177).
T1 sequence (P05177 whole entry): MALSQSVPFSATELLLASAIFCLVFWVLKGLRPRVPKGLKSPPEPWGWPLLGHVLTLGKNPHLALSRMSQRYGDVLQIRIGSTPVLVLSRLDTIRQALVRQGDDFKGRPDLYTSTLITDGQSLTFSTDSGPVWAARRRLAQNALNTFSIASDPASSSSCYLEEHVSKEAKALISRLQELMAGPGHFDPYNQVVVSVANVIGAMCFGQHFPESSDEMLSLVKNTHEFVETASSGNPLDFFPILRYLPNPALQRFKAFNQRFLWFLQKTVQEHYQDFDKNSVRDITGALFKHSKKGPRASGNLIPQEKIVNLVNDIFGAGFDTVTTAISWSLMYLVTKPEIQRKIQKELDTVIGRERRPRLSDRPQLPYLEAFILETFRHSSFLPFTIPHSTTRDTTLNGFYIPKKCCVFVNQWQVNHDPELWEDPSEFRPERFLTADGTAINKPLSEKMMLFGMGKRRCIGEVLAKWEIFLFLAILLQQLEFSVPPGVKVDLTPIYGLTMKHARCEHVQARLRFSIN
Nature of the data set: Inhibition of recombinant human CYP1A2 assessed as decrease in hydroxylation of 7-benzyloxy-4-trifluoromethyl-coumarin by fluorescence assay. In kind it is ADME. Particulars: recombinant enzyme. The essentials: (§3)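 Recombinant human CYP1A2 or CYP3A4 with 7-benzyloxy-4-trifluoromethyl-coumarin at Km concentration; hydroxylation read by fluorescence. Inhibitor tested at 0–25 µM.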

For data set [7], the target named is Cytochrome P450 3A4 (Homo sapiens, UniProt P08684). Put plainly: Inhibition of recombinant human CYP3A4 assessed as decrease in hydroxylation of 7-benzyloxy-4-trifluoromethyl-coumarin by fluorescence assay. In kind it is ADME. Particulars: recombinant enzyme. The essentials: as §3
Cytochrome P450 3A4, sequence (P08684 whole entry): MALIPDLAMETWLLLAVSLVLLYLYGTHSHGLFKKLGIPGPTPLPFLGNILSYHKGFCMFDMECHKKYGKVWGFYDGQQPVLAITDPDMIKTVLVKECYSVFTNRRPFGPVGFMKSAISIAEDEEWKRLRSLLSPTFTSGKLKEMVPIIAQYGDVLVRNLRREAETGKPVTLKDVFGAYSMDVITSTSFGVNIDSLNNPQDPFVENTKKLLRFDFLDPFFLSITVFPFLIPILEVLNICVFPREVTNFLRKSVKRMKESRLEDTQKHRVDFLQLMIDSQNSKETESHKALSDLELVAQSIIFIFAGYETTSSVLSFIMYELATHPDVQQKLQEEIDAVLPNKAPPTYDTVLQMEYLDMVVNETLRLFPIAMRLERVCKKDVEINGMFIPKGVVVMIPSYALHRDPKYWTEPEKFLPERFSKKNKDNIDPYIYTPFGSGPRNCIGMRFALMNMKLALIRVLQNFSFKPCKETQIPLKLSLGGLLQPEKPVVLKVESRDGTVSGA
For data set [8], the target named is Cytochrome P450 2D6 (Homo sapiens, UniProt P10635). Nature of the data set: Inhibition of recombinant human CYP2D6 assessed as decrease in hydroxylation of 7-methoxy-4-methylcoumarin by fluorimetric method. To be noted: recombinant enzyme. In kind it is ADME. A digest of the protocol:
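Recombinant human isozymes with substrate at Km concentration: CYP2C9 with 7-methoxy-4-(trifluoromethyl)coumarin, CYP2D6 with 7-methoxy-4-methylcoumarin. Hydroxylation read fluorimetrically, inhibitor 0–25 µM.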

In data set [9] the target is T2, Cytochrome P450 2C8 (Homo sapiens, UniProt P10632).
T2 sequence (P10632 whole entry): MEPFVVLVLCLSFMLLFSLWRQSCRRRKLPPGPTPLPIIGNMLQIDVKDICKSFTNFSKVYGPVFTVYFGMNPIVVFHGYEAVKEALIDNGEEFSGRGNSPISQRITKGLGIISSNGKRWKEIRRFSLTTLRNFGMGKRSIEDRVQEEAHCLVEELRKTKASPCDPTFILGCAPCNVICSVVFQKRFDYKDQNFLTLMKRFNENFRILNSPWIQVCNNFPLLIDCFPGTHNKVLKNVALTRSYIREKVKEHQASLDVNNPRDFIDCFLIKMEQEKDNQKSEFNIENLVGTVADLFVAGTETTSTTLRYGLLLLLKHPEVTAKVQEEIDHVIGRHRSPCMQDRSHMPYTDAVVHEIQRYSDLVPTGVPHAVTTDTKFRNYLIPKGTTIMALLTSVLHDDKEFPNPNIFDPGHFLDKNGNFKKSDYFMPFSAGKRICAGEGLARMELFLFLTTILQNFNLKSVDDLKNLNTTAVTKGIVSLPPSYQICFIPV
Put plainly: Inhibition of recombinant human CYP2C8 assessed as decrease in conversion of dibenzylfluoresein to fluorescein by fluorimetric method. In kind it is ADME. To be noted: recombinant enzyme. A digest of the protocol: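 Recombinant human CYP2C8; dibenzylfluorescein at Km concentration converted to fluorescein, measured fluorimetrically. Inhibitor range 0–25 µM.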

Data set [10] in a line: Clearance in rat at 5 mg/kg, iv or 5 mg/kg, po by LC/MS/MS analysis. Particulars: in vivo. In kind it is ADME, organism-based. The essentials: as §2
A short description of data set [11]: Volume of distribution at steady state in rat at 5 mg/kg, iv or 5 mg/kg, po by LC/MS/MS analysis. In kind it is ADME, organism-based. Particulars: in vivo, read-out: Vdss. A digest of the protocol: as §2
Data set [12] can be described thus: Volume of distribution at steady state in cynomolgus monkey at 4 mg/kg, iv or 10 mg/kg, po by LC/MS/MS analysis. In kind it is ADME, organism-based, Macaca fascicularis. To be noted: in vivo, read-out: Vdss. A digest of the protocol: as §1
A short description of data set [13]: Half life in beagle dog at 10 mg/kg, po by LC/MS/MS analysis. The format is ADME, organism-based, Canis lupus familiaris. Particulars: in vivo. The essentials: (§4)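 Male beagle dogs dosed 5 mg/kg IV in 10% DMAC in saline or 10 mg/kg oral in 5% DMAC in 0.5% methylcellulose. EDTA blood taken from pre-dose to 24 h and spun to plasma. Plasma proteins precipitated with acetonitrile, then LC/MS/MS (linear 2–10000 nM, 0.1 mL plasma). Parameters derived by non-compartmental analysis.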

The nature of data set [14]: Half life in beagle dog at 5 mg/kg, iv by LC/MS/MS analysis. In kind it is ADME, organism-based, Canis lupus familiaris. To be noted: in vivo. The essentials: as §4
Data set [15] is described as follows: Oral bioavailability in cynomolgus monkey at 10 mg/kg by LC/MS/MS analysis. The format is ADME, organism-based, Macaca fascicularis. To be noted: in vivo. A digest of the protocol:
as §1

For data set [16], the system named is Mus musculus. Nature of the data set: Toxicity in mouse up to 2000 mg/kg/day after 28 days by clinical pathology test. In kind it is organism-based. Particulars: in vivo, 672 h.
The subject of data set [17] is Canis familiaris. Nature of the data set: Toxicity in dog up to 500 mg/kg/day after 28 days by clinical pathology test. The format is organism-based, Canis lupus familiaris. To be noted: in vivo, 672 h.
The test system of data set [18] is Canis familiaris. Put plainly: Toxicity in dog up to 500 mg/kg/day after 28 days by histopathology test. In kind it is organism-based, Canis lupus familiaris. To be noted: in vivo, 672 h.
In data set [19] the test system is Canis familiaris. Put plainly: Toxicity in dog assessed as change in body weight up to 500 mg/kg/day after 28 days. In kind it is organism-based, Canis lupus familiaris. To be noted: in vivo, 672 h.
Data set [20] relates to Canis familiaris. Put plainly: Toxicity in dog assessed as effect on food consumption up to 500 mg/kg/day after 28 days. In kind it is organism-based, Canis lupus familiaris. To be noted: in vivo, 672 h.

Cytochrome P450 2D6, sequence (P10635 whole entry): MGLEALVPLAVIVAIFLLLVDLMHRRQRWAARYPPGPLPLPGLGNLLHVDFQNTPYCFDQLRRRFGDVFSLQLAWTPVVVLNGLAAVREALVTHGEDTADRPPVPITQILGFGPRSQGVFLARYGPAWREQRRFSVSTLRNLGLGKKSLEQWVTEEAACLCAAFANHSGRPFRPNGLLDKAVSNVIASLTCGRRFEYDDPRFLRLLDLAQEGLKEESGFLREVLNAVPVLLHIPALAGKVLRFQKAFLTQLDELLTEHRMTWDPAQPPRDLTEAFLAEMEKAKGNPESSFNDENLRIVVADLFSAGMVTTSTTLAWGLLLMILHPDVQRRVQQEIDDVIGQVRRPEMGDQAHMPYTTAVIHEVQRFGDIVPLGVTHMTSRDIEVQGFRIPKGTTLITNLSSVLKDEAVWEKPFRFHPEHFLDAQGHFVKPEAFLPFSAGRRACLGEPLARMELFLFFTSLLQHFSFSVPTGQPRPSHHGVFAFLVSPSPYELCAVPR
Voltage-gated inwardly rectifying potassium channel KCNH2, sequence (Q12809 whole entry): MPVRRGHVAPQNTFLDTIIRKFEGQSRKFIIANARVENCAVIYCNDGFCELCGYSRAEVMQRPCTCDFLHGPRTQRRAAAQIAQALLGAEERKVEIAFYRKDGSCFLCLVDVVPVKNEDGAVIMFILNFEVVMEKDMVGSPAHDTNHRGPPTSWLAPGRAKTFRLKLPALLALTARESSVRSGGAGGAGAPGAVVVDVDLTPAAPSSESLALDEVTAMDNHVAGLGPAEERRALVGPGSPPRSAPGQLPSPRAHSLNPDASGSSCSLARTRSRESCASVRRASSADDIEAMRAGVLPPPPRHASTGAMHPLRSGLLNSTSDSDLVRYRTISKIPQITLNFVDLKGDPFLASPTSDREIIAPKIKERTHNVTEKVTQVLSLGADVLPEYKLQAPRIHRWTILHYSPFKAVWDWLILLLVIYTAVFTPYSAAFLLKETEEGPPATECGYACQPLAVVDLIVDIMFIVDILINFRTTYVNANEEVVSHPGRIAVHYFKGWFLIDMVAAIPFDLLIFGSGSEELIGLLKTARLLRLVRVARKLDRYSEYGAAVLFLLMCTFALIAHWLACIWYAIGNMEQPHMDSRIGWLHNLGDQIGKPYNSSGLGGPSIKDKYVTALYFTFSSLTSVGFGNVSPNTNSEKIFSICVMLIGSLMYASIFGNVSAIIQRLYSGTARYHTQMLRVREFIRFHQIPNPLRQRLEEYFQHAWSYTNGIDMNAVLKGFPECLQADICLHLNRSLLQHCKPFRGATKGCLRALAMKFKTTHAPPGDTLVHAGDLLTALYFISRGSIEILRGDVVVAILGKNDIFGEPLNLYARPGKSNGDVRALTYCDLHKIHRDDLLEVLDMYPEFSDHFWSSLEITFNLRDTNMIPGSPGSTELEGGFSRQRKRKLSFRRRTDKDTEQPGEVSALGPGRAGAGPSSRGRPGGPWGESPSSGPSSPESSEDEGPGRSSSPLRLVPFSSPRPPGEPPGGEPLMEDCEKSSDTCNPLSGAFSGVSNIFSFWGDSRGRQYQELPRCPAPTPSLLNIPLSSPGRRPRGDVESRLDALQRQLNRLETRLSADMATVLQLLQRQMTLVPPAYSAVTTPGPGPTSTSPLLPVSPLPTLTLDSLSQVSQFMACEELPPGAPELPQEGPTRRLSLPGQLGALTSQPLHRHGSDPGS

As to `NS(=O)(=O)NCCNc1nonc1C(=NO)Nc1ccc(F)c(Br)c1` [EPACADOSTAT], the “inhibition (INH)” value in data set [1], in data set [6], in data set [7], in data set [8] and in data set [9] was “Not Active” throughout. Further, the CLH was found to be 6.7 mL/min/kg in data set [2] and 12 mL/min/kg in [3]. The compound also showed an AUC in [4] of 9.3 µM·h. For the same compound, the half-life in data set [5] is 2.2 h; in data set [13] it was 4.9 h; in [14], 3.1 h. The compound also had a clearance in data set [10] of 18.3 mL/min/kg. Also, the values for the Vd in data set [11] and in data set [12] were 2 L/kg and 1.8 L/kg, respectively. Also, the bioavailability in [15] worked out at 33%. Moreover, the Activity entry in data set [16], in data set [17], in [18], in data set [19] and in data set [20] was “Non-Toxic” throughout.

The term AUC denotes the area under the concentration-time curve, a measure of exposure. What is called half-life is the time in which the quantity being followed falls by half. Usually bioavailability stands for dose-corrected exposure relative to a reference, in per cent.
